From ChEMBL document CHEMBL3085737, “Inducing secondary metabolite production by the endophytic fungus Fusarium tricinctum through coculture with Bacillus subtilis” (2013)

What was measured:
Format in all cases: functional
[1] = system: Streptococcus pneumoniae; assay: Antibacterial activity against Streptococcus pneumoniae ATCC 49619 assessed as growth inhibition by broth microdilution method
In short: (§1)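 MIC by broth microdilution following CLSI guidelines; inoculum made by direct colony suspension, 5 × 10^5 CFU/mL after the final dilution. Compounds were added from a 10 mg/mL DMSO stock, tested up to 64 μg/mL, giving 0.64% final DMSO at the top concentration. Growth was read as OD600 in a microtiter plate reader.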

[2] = system: Bacillus subtilis; assay: Antibacterial activity against Bacillus subtilis 168 trpC2 assessed as growth inhibition by broth microdilution method; conditions: subsp. subtilis str. 168; in short: as §1
[3] = system: Pseudomonas aeruginosa; assay: Antibacterial activity against multidrug-resistant Pseudomonas aeruginosa B 63230 assessed as growth inhibition by broth microdilution method
In short: (§2)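 MIC by broth microdilution following CLSI guidelines. Inoculum made by direct colony suspension, giving 5 × 10^5 CFU/mL after the last dilution step. Compounds dosed from 10 mg/mL DMSO stocks up to 64 μg/mL top concentration, where final DMSO was 0.64%. Growth read as OD600 in a microtiter plate reader.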

[4] = system: Staphylococcus aureus; assay: Antibacterial activity against multidrug and methicillin-resistant Staphylococcus aureus 25697 assessed as growth inhibition by broth microdilution method; in short: as §2
[5] = system: Staphylococcus aureus; assay: Antibacterial activity against Staphylococcus aureus ATCC 29213 assessed as growth inhibition by broth microdilution method; in short: as §1
[6] = system: Enterococcus faecalis; assay: Antibacterial activity against multidrug and vancomycin-resistant Enterococcus faecalis UW 2689 assessed as growth inhibition by broth microdilution method; in short: as §2
[7] = system: Escherichia coli; assay: Antibacterial activity against Escherichia coli ATCC 25922 assessed as growth inhibition by broth microdilution method; in short: as §1

Structure (SMILES): C=C1NC(=O)C(C)C(CCC(C)C(=O)/C=C/C(C)=C/CCC(C)CCCCCC)OC(=O)C(CCC(N)=O)NC(=O)C(C)CNC1=O (stereo not drawn)
- MIC [1]: > 64 µg/mL
- MIC [2]: > 64 µg/mL
- MIC [3]: > 64 µg/mL
- MIC [4]: > 64 µg/mL
- MIC [5]: > 64 µg/mL
- MIC [6]: > 64 µg/mL
- MIC [7]: > 64 µg/mL

Structure (SMILES): CC(=O)C[C@@H](O)Cc1cc2cc(O)cc(O)c2c(=O)o1
- MIC [1]: > 64 µg/mL
- MIC [2]: > 64 µg/mL
- MIC [3]: > 64 µg/mL
- MIC [4]: > 64 µg/mL
- MIC [5]: > 64 µg/mL
- MIC [6]: > 64 µg/mL
- MIC [7]: > 64 µg/mL

Structure (SMILES): C[C@@H](O)C[C@@H](O)Cc1cc2cc(O)cc(O)c2c(=O)o1
- MIC [1]: > 64 µg/mL
- MIC [2]: > 64 µg/mL
- MIC [3]: > 64 µg/mL
- MIC [4]: > 64 µg/mL
- MIC [5]: > 64 µg/mL
- MIC [6]: > 64 µg/mL
- MIC [7]: > 64 µg/mL

Structure (SMILES): Cc1cc(=O)cc(Cc2cc(O)cc(O)c2)o1
- MIC [1]: > 64 µg/mL
- MIC [2]: > 64 µg/mL
- MIC [3]: > 64 µg/mL
- MIC [4]: > 64 µg/mL
- MIC [5]: > 64 µg/mL
- MIC [6]: > 64 µg/mL
- MIC [7]: > 64 µg/mL

Structure (SMILES): COC(=O)c1oc(=O)c2c(O)c3c(=O)cc(C)oc3cc2c1O
- MIC [1]: 4 µg/mL
- MIC [2]: 8 µg/mL
- MIC [3]: > 64 µg/mL
- MIC [4]: 2 µg/mL
- MIC [5]: 2 µg/mL
- MIC [6]: 8 µg/mL
- MIC [7]: > 64 µg/mL

Structure (SMILES): O=C(O)CNc1ccccc1C(=O)O
- MIC [1]: > 64 µg/mL
- MIC [2]: > 64 µg/mL
- MIC [3]: > 64 µg/mL
- MIC [4]: > 64 µg/mL
- MIC [5]: > 64 µg/mL
- MIC [6]: > 64 µg/mL
- MIC [7]: > 64 µg/mL

Structure (SMILES): O=C(O)c1cn(C2CC2)c2cc(N3CCNCC3)c(F)cc2c1=O [CIPROFLOXACIN]
- MIC [1]: 0.25 µg/mL
- MIC [2]: 0.16 µg/mL
- MIC [3]: 16 µg/mL
- MIC [4]: 8 µg/mL
- MIC [5]: 0.0625 µg/mL
- MIC [6]: 16 µg/mL

Structure (SMILES): CC[C@H](C)[C@H]1C(=O)O[C@H](C(C)C)C(=O)N(C)[C@@H](C(C)C)C(=O)O[C@H](C(C)C)C(=O)N(C)[C@@H](C(C)C)C(=O)O[C@H](C(C)C)C(=O)N1C [ENNIATIN B1]
- MIC [1]: 4 µg/mL
- MIC [2]: 16 µg/mL
- MIC [3]: > 64 µg/mL
- MIC [4]: 8 µg/mL
- MIC [5]: 8 µg/mL
- MIC [6]: 8 µg/mL
- MIC [7]: > 64 µg/mL

Structure (SMILES): CC(C)[C@H]1C(=O)O[C@H](C(C)C)C(=O)N(C)[C@@H](C(C)C)C(=O)O[C@H](C(C)C)C(=O)N(C)[C@@H](C(C)C)C(=O)O[C@H](C(C)C)C(=O)N1C [ENNIATIN B]
- MIC [1]: 16 µg/mL
- MIC [2]: > 64 µg/mL
- MIC [3]: > 64 µg/mL
- MIC [4]: > 64 µg/mL
- MIC [5]: > 64 µg/mL
- MIC [6]: > 64 µg/mL
- MIC [7]: > 64 µg/mL

Structure (SMILES): CN(C)[C@@H]1C(O)=C(C(N)=O)C(=O)[C@@]2(O)C(O)=C3C(=O)c4c(O)cccc4[C@@](C)(O)[C@H]3C[C@@H]12 [TETRACYCLINE]
- MIC [1]: 0.0625 µg/mL
- MIC [2]: 4 µg/mL
- MIC [3]: 32 µg/mL
- MIC [4]: 32 µg/mL
- MIC [5]: 0.25 µg/mL
- MIC [6]: 64 µg/mL
- MIC [7]: 0.5 µg/mL

Structure (SMILES): CN[C@H](CC(C)C)C(=O)N[C@H]1C(=O)N[C@@H](CC(N)=O)C(=O)N[C@H]2C(=O)N[C@H]3C(=O)N[C@H](C(=O)N[C@H](C(=O)O)c4cc(O)cc(O)c4-c4cc3ccc4O)[C@H](O)c3ccc(c(Cl)c3)Oc3cc2cc(c3O[C@@H]2O[C@H](CO)[C@@H](O)[C@H](O)[C@H]2O[C@H]2C[C@](C)(N)[C@H](O)[C@H](C)O2)Oc2ccc(cc2Cl)[C@H]1O [VANCOMYCIN]
- MIC [1]: 0.125 µg/mL
- MIC [2]: 0.125 µg/mL
- MIC [3]: > 64 µg/mL
- MIC [7]: > 64 µg/mL
